Test results reported in ChEMBL document CHEMBL4339193, “Phenotypic Screening-Based Identification of 3,4-Disubstituted Piperidine Derivatives as Macrophage M2 Polarization Modulators: An Opportunity for Treating Multiple Sclerosis” (J Med Chem, 2019).
The source made the active and inactive calls. No cut-off for these calls is given here.

Key:
Mus musculus [1] = assay: (§1) Antiinflammatory activity in C57BL/6J mouse model of MOG (35 to 55 residues)/pertussis toxin/complete Freund's adjuvant-induced experimental allergic encephalomyelitis assessed as effect on dendritic cell population in spleen by measuring change in CD11c level at 200 mg/kg, ig administered daily starting from 7 days post-immunization measured after 13 to 19 days post-immunization by flow cytometry analysis; format: functional, organism-based
Outline: (§2)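 MOG35-55/CFA EAE mice were dosed daily in saline from day 7 and sampled between days 13 and 19. Spleens and dLNs were mechanically dissociated to single cells. CNS cells came from collagenase IV digestion and a 70%/30% Percoll gradient. Cells were surface-stained with fluorochrome antibodies, including CD4, CD11b, CD11c and MHC-II, and analysed by flow cytometry.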

RAW264.7 [2] = assay: Modulation of M2 polarization in mouse RAW264.7 cells assessed as up regulation of CCR2 mRNA expression at 300 nM measured after 24 hrs by qRT-PCR analysis; format: functional, cell-based
Mus musculus [3] = assay: as §1, with “Treg” for “dendritic”, “CD4” for “CD11c”; format: functional, organism-based; outline: as §2
Mus musculus [4] = assay: (§3) Induction of M2 polarization in C57BL/6J mouse model of MOG (35 to 55 residues)/pertussis toxin/complete Freund's adjuvant-induced experimental allergic encephalomyelitis assessed as CD206 level in CNS at 200 mg/kg, ig administered daily starting from 7 days post-immunization measured after 13 to 19 days post-immunization by flow cytometry analysis (reference value: 7.8%); format: functional
Outline: (§4)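 MOG35-55/CFA EAE mice were dosed daily in saline from day 7 and sampled between days 13 and 19. Cells came from spleen and dLN by mechanical dissociation and from CNS by collagenase IV/Percoll. They were stained for F4/80 with CD206 (M2) or CD86 (M1), and each was read by flow cytometry as a percentage of total F4/80+ macrophages.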

BMDM [5] = assay: Modulation of M2 polarization in C57BL/6J mouse BMDM cells assessed as up regulation of Mrc1 mRNA expression at 300 nM measured after 24 hrs by qRT-PCR analysis; format: functional, cell-based
Outline: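 BMDMs treated 24 h with 300 nM compound at 37 °C, 5% CO2. Trizol RNA extraction, then qRT-PCR for Arg1, Mrc1 and Fizz1 mRNA. Mean ± SEM.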

[6] = molecular target: Signal transducer and activator of transcription 3 (Mus musculus) (UniProt P42227); assay: Stimulation of STAT3 phosphorylation at Y705 residue in mouse RAW264.7 cells at 300 nM measured after 4 to 24 hrs by Western blot analysis; format: cell-based
Outline: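 Cell lysates separated by SDS-PAGE, transferred to PVDF and probed for Akt, p-Akt(308), p-Akt(473), Stat3, p-Stat3(Y705), Stat6 and p-Stat6; ECL detection, GAPDH as loading control.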

Mus musculus [7] = assay: as §1, with “TH1” for “effect on dendritic”, “spinal cord” for “spleen”, “IFNgamma” for “change in CD11c”, “14” for “13”, “21” for “19”, “analysis (reference value: 22.3%)” for “analysis”; format: functional
Outline: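 EAE induced with MOG35-55 (2 mg/ml in PBS) emulsified in CFA containing 4 mg/ml heat-killed M. tuberculosis H37Ra, injected s.c. into the neck and both hindlegs. Drug in saline daily from day 7. Between days 13 and 19, CNS mononuclear cells were taken by collagenase IV digestion and a 70%/30% Percoll gradient. Cells were restimulated 5 h with brefeldin A 2 µg/ml, PMA 0.1 µg/ml and ionomycin 0.5 µg/ml, stained for surface CD4, fixed and permeabilised, then stained intracellularly for IFN-γ/IL-17A. Analysed by flow cytometry; n=4 mice per group.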

[8] = Half life in Sprague-Dawley rat at 10 mg/kg, iv administered as single dose by LC/MS analysis; format: ADME, organism-based; conditions: in vivo
Outline: (§5)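 Single dose in rats; venous blood (100 µL) drawn at 0, 0.5, 1, 2, 4, 8 and 12 h, plasma separated by centrifugation and held at -20 °C. Compound measured by LC/MS; Cmax, Tmax, t1/2 and AUC derived from the concentration–time data.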

[9] = Cmax in Sprague-Dawley rat at 50 mg/kg, po administered as single dose via gavage by LC/MS analysis; format: ADME, organism-based; set-up: dose 50 mg/kg, route oral; conditions: in vivo; outline: as §5
BMDM [10] = assay: Inhibition of LPS-induced M1 polarization in C57BL/6J mouse BMDM cells assessed as down regulation of CD86 expression measured after 24 hrs by FACS analysis; format: functional, cell-based
Outline: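 BMDMs pretreated with 50 ng/ml LPS for 24 h, then given compound (300 nM, or a range of concentrations) for 24 h. Stained for F4/80 and CD86; % CD86+F4/80+ cells read by flow cytometry. Mean ± SEM, at least three independent experiments.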

BMDM [11] = assay: Antiinflammatory activity in LPS-induced C57BL/6J mouse BMDM cells assessed as suppression of M1 macrophage-stimulated CD4 positive T-cell proliferation at 300 nM preincubated for 48 hrs followed by CD4 positive T-cell addition and measured after 72 hrs by CFSE dye based FACS analysis; format: functional
Outline: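 BMDMs given 300 nM compound with 50 ng/ml LPS for 48 h on day 5 of differentiation; drug removed day 7. Cells then cocultured 1:1 with CFSE-labelled negatively selected naïve CD4+ T cells plus 500 ng/ml anti-CD3 and 500 ng/ml anti-CD28. T-cell proliferation (CFSE MFI, % proliferated) read by flow cytometry after 72 h. Mean ± SEM, at least three independent experiments.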

BMDM [12] = assay: Antiinflammatory activity in LPS-induced C57BL/6J mouse BMDM cells assessed as suppression of M1 macrophage-stimulated Th1 cell population by measuring decrease in IFNgamma level at 300 nM measured after 48 hrs by ELISA; format: functional, cell-based
Outline: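 Supernatant collected from the 72 h coculture of CFSE-labelled naïve CD4+ T cells (anti-CD3/anti-CD28, 500 ng/ml each, 1:1) with BMDMs pretreated 48 h with 50 ng/ml LPS plus 300 nM compound. IFN-γ or IL-17A quantified by ELISA. Mean ± SEM, at least three independent experiments.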

Mus musculus [13] = assay: as §1, with “Treg” for “dendritic”, “CNS” for “spleen”, “CD4” for “CD11c”; format: functional, organism-based; outline: as §2
RAW264.7 [14] = assay: Inhibition of M1 polarization in mouse RAW264.7 cells assessed as down regulation of IL6 mRNA expression at 300 nM measured after 24 hrs by qRT-PCR analysis; format: functional, cell-based
Mus musculus [15] = assay: as §3, with “Inhibition” for “Induction”, “M1” for “M2”, “CD86” for “CD206”, “26.3%)” for “7.8%)”; format: functional; set-up: scale not given: the % may be the effect or the level left; outline: as §4
[16] = AUC (0 to t) in Sprague-Dawley rat at 10 mg/kg, iv administered as single dose by LC/MS analysis; format: ADME, organism-based; conditions: in vivo; outline: as §5
BMDM [17] = assay: Inhibition of LPS-induced M1 polarization in C57BL/6J mouse BMDM cells assessed as down regulation of Inos mRNA expression at 300 nM measured after 24 hrs by qRT-PCR analysis; format: functional, cell-based
Outline: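 BMDMs pre-incubated 24 h with 50 ng/ml LPS to induce M1, then treated 24 h with 300 nM compound. Total RNA extracted with Trizol; Mcp1, Inos and Cd86 mRNA measured by qRT-PCR. Mean ± SEM.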

Chain of Signal transducer and activator of transcription 3 (Mus musculus) (P42227 whole entry): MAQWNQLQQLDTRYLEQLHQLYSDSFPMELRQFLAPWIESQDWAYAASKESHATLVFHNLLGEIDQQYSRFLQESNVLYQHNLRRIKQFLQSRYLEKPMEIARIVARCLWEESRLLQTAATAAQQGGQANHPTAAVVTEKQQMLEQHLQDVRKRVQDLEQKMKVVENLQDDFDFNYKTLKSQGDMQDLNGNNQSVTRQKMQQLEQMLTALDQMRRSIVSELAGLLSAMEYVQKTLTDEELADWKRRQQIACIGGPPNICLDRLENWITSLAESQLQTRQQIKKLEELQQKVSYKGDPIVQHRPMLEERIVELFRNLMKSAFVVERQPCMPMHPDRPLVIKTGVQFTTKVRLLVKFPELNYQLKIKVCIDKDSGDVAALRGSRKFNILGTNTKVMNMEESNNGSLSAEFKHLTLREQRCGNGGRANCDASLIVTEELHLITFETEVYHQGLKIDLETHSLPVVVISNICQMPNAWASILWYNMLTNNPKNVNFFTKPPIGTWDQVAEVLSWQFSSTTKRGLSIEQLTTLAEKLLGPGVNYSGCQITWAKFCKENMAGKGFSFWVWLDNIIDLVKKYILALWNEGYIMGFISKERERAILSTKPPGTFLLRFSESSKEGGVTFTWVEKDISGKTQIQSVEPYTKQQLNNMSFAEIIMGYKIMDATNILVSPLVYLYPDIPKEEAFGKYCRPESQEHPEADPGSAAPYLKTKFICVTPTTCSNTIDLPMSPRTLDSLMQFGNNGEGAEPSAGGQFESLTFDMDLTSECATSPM

Compound: Cl.Cn1ncc(Cl)c1-c1ccc(C(=O)N[C@@H]2CNCC[C@H]2c2cccc(F)c2)cc1
- Activity (Mus musculus [1]): inactive
- Activity (RAW264.7 [2]): Active
- Activity (Mus musculus [3]): inactive
- Activity (Mus musculus [4]): 12.7%
- Activity (BMDM [5]): Active
- Activity [6]: Active
- Activity (Mus musculus [7]): 11.4%
- half-life [8]: 6.3 h
- Cmax [9]: 0.313 µg/mL
- inhibition (BMDM [10]): Dose-dependent effect
- Activity (BMDM [11]): Active
- Activity (BMDM [12]): Active
- Activity (Mus musculus [13]): inactive
- inhibition (RAW264.7 [14]): Active
- Activity (Mus musculus [15]): 16.6%
- AUC(0-t) [16]: 1.84 µg·h/mL
- inhibition (BMDM [17]): Active
